Screens (PubChem BioAssay)
The list is not random: actives were taken first. Their share in the collection is about 2.5%.
GSTO1 counter – blocks human GSTO1 in RBBP9 counter-screen | P78417 | recombinant GSTO1, activity-based probe fluorescence polarization | inhibition, % at 5.96 µM | actives 1.1% (n = 300,000) | AID 1974;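 active = inhibition above the campaign mean inhibition plus 3 SD, cut at about 35% in these data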;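 note: 0% = GSTO1-1 with DMSO and 100% = wells lacking GSTO1-1 enzyme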
PAD4 inh – blocks human protein arginine deiminase 4; recombinant PAD4, RCA probe fluorescence polarization; inhibition, % at 6.36 µM; actives 0.41% (n = 330,000); AID 485272;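 active = percent inhibition above a cutoff equal to the mean of all tested compounds plus 3 SD, cut at about 15% in these data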;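 note: 0% = PAD4 with RCA probe and DMSO and 100% = probe without PAD4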
PRMT1 inh – blocks human protein arginine methyltransferase 1; inhibition, % at 2.79 µM; actives 1.3% (n = 370,000); recombinant PRMT1, activity-based probe fluorescence polarization; AID 652257;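 active = inhibition above about 21% made by adding two undisclosed values, limit read from the data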
Fh CTSL1 inh – cathepsin L1 inhibition, PFM18AAP counter-screen | recombinant F. hepatica cathepsin L1, Z-Leu-Arg-MCA fluorescence | inhibition, % at 5.96 µM | actives 0.49% (n = 300,000);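 active = inhibition above the mean of all tested compounds plus 3 SD, set per screening campaign, cut at about 17% in these data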;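 note: 0% = plate median of test compound wells and 100% = 1 µM Z-Phe-Ala-diazomethylketone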
TDP2 inh – TDP2 (human) inhibition, absorbance primary screen; O95551; recombinant TDP2, T5PNP hydrolysis, p-nitrophenol absorbance 415 nm; inhibition, % at 12.8 µM; actives 0.34% (n = 370,000); AID 720702;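 active = inhibition above the mean of all tested compounds plus 3 SD, set per campaign, cut at about 25% in these data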;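 note: 0% = DMSO with enzyme and 100% = buffer with substrate but no TDP2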
Target sequence (O95551 whole entry, looked up): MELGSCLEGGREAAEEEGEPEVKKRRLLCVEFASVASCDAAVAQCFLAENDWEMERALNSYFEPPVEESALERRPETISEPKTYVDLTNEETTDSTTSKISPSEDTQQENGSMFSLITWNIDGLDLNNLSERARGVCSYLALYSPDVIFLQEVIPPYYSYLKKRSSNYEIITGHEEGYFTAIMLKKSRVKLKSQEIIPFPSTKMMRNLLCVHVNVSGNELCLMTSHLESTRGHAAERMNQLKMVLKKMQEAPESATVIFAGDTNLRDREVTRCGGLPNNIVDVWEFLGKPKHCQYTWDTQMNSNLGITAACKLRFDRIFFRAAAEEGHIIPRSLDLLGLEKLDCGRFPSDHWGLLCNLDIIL
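Assay system: Recombinant human TDP2 | Quantity: 120 nM TDP2 per well | Incubation: 2 h at 37 °C | Signal: Epi absorbance | Evaluation: Percent inhibition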
PRMT1 inh conf – confirmation of human PRMT1 inhibitors; shares compounds with PRMT1 inh; recombinant His-PRMT1, activity-based probe fluorescence polarization; inhibition, % at 2.79 µM; actives 42% (n = 3,300);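 active = mean inhibition across replicates above the hit cutoff derived for the earlier primary screen, cut at about 22% in these data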
Active calls of the source: *; . = not tested or not shown.

SMILES	GSTO1 counter	PAD4 inh	PRMT1 inh	Fh CTSL1 inh	TDP2 inh	PRMT1 inh conf
CCOC(=O)[C@]12CCCCC/C=C\1N(Cc1ccc(OC)cc1)C(=O)[C@H]2CC(=O)NCc1cccs1	.	.	-9.4	.	-1.9	.
O=C1NC(=O)/C(=C/c2cccc3ccccc23)S1	-28.8	2.7	3.0	3.8	0.8	.
COc1cccc(N(C)C(=O)[C@@H](C2CC2)[C@@H](O)c2ccc(Cl)cc2)c1	.	.	-7.0	.	-4.9	.
COc1ccc(-n2c(SCC(=O)NCCCSC)nnc2-c2ccncc2)cc1	.	.	-0.9	.	-2.0	.
CN1CC=C2C(C#N)=C(N)C(C#N)(C#N)[C@H](c3cccs3)[C@H]2C1	10.5	7.5	.	-1.9	.	.
O=S1(=O)c2ccc(N3CCN(Cc4ccccc4F)CC3)cc2Oc2ccccc2CN1Cc1cn(Cc2ccc(C(F)(F)F)cc2)nn1	.	.	0.6	.	8.4	.
Cc1cccc(N2C(=O)C=CC2=O)c1	.	.	70.9*	.	-2.3	87.6*
CCc1noc(C)c1C(=O)OC(C)C(=O)Nc1cc([N+](=O)[O-])ccc1OC (centres undefined)	-1.4	2.6	97.8*	-28.5	0.0	-2.3
O=C1C=C(C2OC(CO)C(O)C2O)C(=O)N1 (centres undefined)	.	.	70.0*	.	-1.9	71.3*
COc1ccc(CC2CCN(c3ncnc4sccc34)CC2)cc1	.	.	1.6	.	1.2	.
COC(=O)C1CCN(C(=O)CCn2nnc(-c3cccs3)n2)CC1	.	.	1.6	.	-5.2	.
Cc1cc(Br)cn2c(Cc3cccc(F)c3)c(-c3cccc(Cl)c3)nc12	.	.	-1.7	.	-11.2	.
O=S(=O)(/C=C/C=C/S(=O)(=O)c1ccccc1)c1ccccc1	.	.	25.3*	.	-1.4	28.4*
COc1ccc(S(=O)(=O)/N=C2/NC(=O)/C(=C\c3ccco3)S2)cc1	13.0	-6.1	30.4*	1.1	4.3	15.5
Cc1cccc(-n2ccnc2SCC(=O)Nc2ccc3c(c2)OCCO3)c1	-0.5	-0.1	3.0	4.2	-7.9	.
O=C1CCNc2ccc(-c3ccccc3)cc21	-3.9	-1.3	74.9*	-2.5	1.1	79.2*
CC[C@@H](CCCc1ccc(F)cc1)CN(Cc1ccc(OC)cc1)S(=O)(=O)c1ccc(C)cc1	.	.	-3.3	.	7.0	.
Cc1cccc(C2NC(=O)c3c(sc(C)c3C)N2)c1O (centres undefined)	0.8	2.8	52.6*	2.3	5.3	2.3
O=C(NCc1ccco1)C1CCCN(S(=O)(=O)c2cccs2)C1 (centres undefined)	.	.	-8.5	.	2.1	.
COc1ccc(/C=C2\CCC(C3CCCC3)C2=O)cc1 (centres undefined)	-5.5	-3.3	3.0	-2.5	-3.4	.
O=C(OC12CCCN(C1)/C(=C/c1ccccc1)C2)c1ccccc1 (centres undefined)	.	.	-0.5	.	-2.8	.
COC(=O)[C@]12C[C@H](CC(=O)N3CCC(c4ccccc4)CC3)C(=O)N(Cc3ccc(Cl)cc3Cl)C1=C[C@H](C(C)(C)C)O[C@@H]2C	.	.	-1.0	.	1.7	.
Cc1cc(C)nc(SCC(=O)c2ccc(O)c(O)c2)n1	27.4	1.4	48.9*	5.4	2.1	42.5*
CCN(CC)S(=O)(=O)c1cccc(C(=O)N/N=C2\CCCC(=O)C2)c1	4.9	-4.9	45.9*	-2.5	-15.5	-1.7
C=CCn1cccc(/C=C/C(=O)c2ccc(C(C)(C)C)cc2)c1=S	-8.0	-6.6	26.6*	7.9	-14.3	0.6
CC(C)OC(=O)c1cc2c(ccn2C)n1CC(=O)N(Cc1ccccc1)c1ccc(F)cc1	5.8	-1.5	25.0*	3.6	-8.6	4.9
Cc1ccc(C)c(S(=O)(=O)Nc2ccc(O)c(C(=O)O)c2)c1	3.4	0.3	0.6	-3.7	0.4	.
O=C(O)c1ccc(NNC(=S)Nc2cc(C(F)(F)F)ccc2Cl)cc1	-10.4	-8.0	26.6*	-3.9	0.3	11.6
COc1ccccc1OCC(=O)Sc1ccc(C)cc1	5.1	4.0	38.8*	-23.7	4.8	78.5*
